Laboratory results reported in ChEMBL document CHEMBL4152256, “Structure-activity relationship of new antimalarial 1-aryl-3-susbtituted propanol derivatives: Synthesis, preliminary toxicity profiling, parasite life cycle stage studies, target exploration, and targeted delivery” (Eur J Med Chem, 2018).

What was measured:
Plasmodium falciparum [1] = assay: Antiplasmodial activity against multidrug-resistant Plasmodium falciparum FCR-3 by [3H]-hypoxanthine incorporation assay; assay type: functional, organism-based, FCR-3/Gambia
How it was run: (§1)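 Blood-stage P. falciparum 3D7 and FCR-3 were tested by a modified [3H]-hypoxanthine incorporation assay. Chloroquine was the reference in all runs.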

Plasmodium falciparum [2] = assay: Antiplasmodial activity against chloroquine-sensitive Plasmodium falciparum 3D7 by [3H]-hypoxanthine incorporation assay; assay type: functional, organism-based; how it was run: as §1
[3] = Genotoxicity in Salmonella typhimurium TA1535 harboring pSK1002 assessed as survival at 0.125 mg/ml in absence of Sprague-Dawley rat liver S9 fraction after by SOS/umu assay relative to control; assay type: toxicity, organism-based; settings: salmonella enterica subsp. enterica serovar typhimurium, read-out: Survival
[4] = Genotoxicity in Salmonella typhimurium TA1535 harboring pSK1002 assessed as umu gene induction at 0.125 mg/ml in absence of Sprague-Dawley rat liver S9 fraction after by SOS/umu assay relative to control; assay type: toxicity, organism-based; settings: salmonella enterica subsp. enterica serovar typhimurium, read-out: FC
[5] = Genotoxicity in Salmonella typhimurium TA1535 harboring pSK1002 assessed as survival at 0.125 mg/ml in presence of Sprague-Dawley rat liver S9 fraction after by SOS/umu assay relative to control; assay type: toxicity, organism-based; settings: salmonella enterica subsp. enterica serovar typhimurium, read-out: Survival
[6] = Genotoxicity in Salmonella typhimurium TA1535 harboring pSK1002 assessed as umu gene induction at 0.063 mg/ml in absence of Sprague-Dawley rat liver S9 fraction after by SOS/umu assay relative to control; assay type: toxicity, organism-based; settings: salmonella enterica subsp. enterica serovar typhimurium, read-out: FC
[7] = Genotoxicity in Salmonella typhimurium TA1535 harboring pSK1002 assessed as survival at 0.063 mg/ml in presence of Sprague-Dawley rat liver S9 fraction after by SOS/umu assay relative to control; assay type: toxicity, organism-based; settings: salmonella enterica subsp. enterica serovar typhimurium, read-out: Survival
[8] = Genotoxicity in Salmonella typhimurium TA1535 harboring pSK1002 assessed as umu gene induction at 0.063 mg/ml in presence of Sprague-Dawley rat liver S9 fraction after by SOS/umu assay relative to control; assay type: toxicity, organism-based; settings: salmonella enterica subsp. enterica serovar typhimurium, read-out: FC
[9] = Genotoxicity in Salmonella typhimurium TA1535 harboring pSK1002 assessed as survival at 0.031 mg/ml in presence of Sprague-Dawley rat liver S9 fraction after by SOS/umu assay relative to control; assay type: toxicity, organism-based; settings: salmonella enterica subsp. enterica serovar typhimurium, read-out: Survival
[10] = Genotoxicity in Salmonella typhimurium TA1535 harboring pSK1002 assessed as umu gene induction at 0.031 mg/ml in presence of Sprague-Dawley rat liver S9 fraction after by SOS/umu assay relative to control; assay type: toxicity, organism-based; settings: salmonella enterica subsp. enterica serovar typhimurium, read-out: FC
[11] = Genotoxicity in Salmonella typhimurium TA1535 harboring pSK1002 assessed as survival at 0.016 mg/ml in absence of Sprague-Dawley rat liver S9 fraction after by SOS/umu assay relative to control; assay type: toxicity, organism-based; settings: salmonella enterica subsp. enterica serovar typhimurium, read-out: Survival
[12] = Genotoxicity in Salmonella typhimurium TA1535 harboring pSK1002 assessed as umu gene induction at 0.016 mg/ml in absence of Sprague-Dawley rat liver S9 fraction after by SOS/umu assay relative to control; assay type: toxicity, organism-based; settings: salmonella enterica subsp. enterica serovar typhimurium, read-out: FC
[13] = Genotoxicity in Salmonella typhimurium TA1535 harboring pSK1002 assessed as survival at 0.016 mg/ml in presence of Sprague-Dawley rat liver S9 fraction after by SOS/umu assay relative to control; assay type: toxicity, organism-based; settings: salmonella enterica subsp. enterica serovar typhimurium, read-out: Survival
[14] = Genotoxicity in Salmonella typhimurium TA1535 harboring pSK1002 assessed as umu gene induction at 0.016 mg/ml in presence of Sprague-Dawley rat liver S9 fraction after by SOS/umu assay relative to control; assay type: toxicity, organism-based; settings: salmonella enterica subsp. enterica serovar typhimurium, read-out: FC
[15] = Genotoxicity in Salmonella typhimurium TA1535 harboring pSK1002 assessed as survival at 0.008 mg/ml in absence of Sprague-Dawley rat liver S9 fraction after by SOS/umu assay relative to control; assay type: toxicity, organism-based; settings: salmonella enterica subsp. enterica serovar typhimurium, read-out: Survival
[16] = Genotoxicity in Salmonella typhimurium TA1535 harboring pSK1002 assessed as umu gene induction at 0.008 mg/ml in absence of Sprague-Dawley rat liver S9 fraction after by SOS/umu assay relative to control; assay type: toxicity, organism-based; settings: salmonella enterica subsp. enterica serovar typhimurium, read-out: FC
[17] = Genotoxicity in Salmonella typhimurium TA1535 harboring pSK1002 assessed as survival at 0.008 mg/ml in presence of Sprague-Dawley rat liver S9 fraction after by SOS/umu assay relative to control; assay type: toxicity, organism-based; settings: salmonella enterica subsp. enterica serovar typhimurium, read-out: Survival
[18] = Genotoxicity in Salmonella typhimurium TA1535 harboring pSK1002 assessed as umu gene induction at 0.008 mg/ml in presence of Sprague-Dawley rat liver S9 fraction after by SOS/umu assay relative to control; assay type: toxicity, organism-based; settings: salmonella enterica subsp. enterica serovar typhimurium, read-out: FC
[19] = Genotoxicity in Salmonella typhimurium TA1535 harboring pSK1002 assessed as survival at 0.004 mg/ml in absence of Sprague-Dawley rat liver S9 fraction after by SOS/umu assay relative to control; assay type: toxicity, organism-based; settings: salmonella enterica subsp. enterica serovar typhimurium, read-out: Survival
[20] = Genotoxicity in Salmonella typhimurium TA1535 harboring pSK1002 assessed as umu gene induction at 0.004 mg/ml in absence of Sprague-Dawley rat liver S9 fraction after by SOS/umu assay relative to control; assay type: toxicity, organism-based; settings: salmonella enterica subsp. enterica serovar typhimurium, read-out: FC
[21] = Genotoxicity in Salmonella typhimurium TA1535 harboring pSK1002 assessed as survival at 0.004 mg/ml in presence of Sprague-Dawley rat liver S9 fraction after by SOS/umu assay relative to control; assay type: toxicity, organism-based; settings: salmonella enterica subsp. enterica serovar typhimurium, read-out: Survival
[22] = Genotoxicity in Salmonella typhimurium TA1535 harboring pSK1002 assessed as umu gene induction at 0.004 mg/ml in presence of Sprague-Dawley rat liver S9 fraction after by SOS/umu assay relative to control; assay type: toxicity, organism-based; settings: salmonella enterica subsp. enterica serovar typhimurium, read-out: FC
[23] = Genotoxicity in Salmonella typhimurium TA1535 harboring pSK1002 assessed as survival at 0.002 mg/ml in absence of Sprague-Dawley rat liver S9 fraction after by SOS/umu assay relative to control; assay type: toxicity, organism-based; settings: salmonella enterica subsp. enterica serovar typhimurium, read-out: Survival
[24] = Genotoxicity in Salmonella typhimurium TA1535 harboring pSK1002 assessed as umu gene induction at 0.002 mg/ml in absence of Sprague-Dawley rat liver S9 fraction after by SOS/umu assay relative to control; assay type: toxicity, organism-based; settings: salmonella enterica subsp. enterica serovar typhimurium, read-out: FC
[25] = Genotoxicity in Salmonella typhimurium TA1535 harboring pSK1002 assessed as survival at 0.002 mg/ml in presence of Sprague-Dawley rat liver S9 fraction after by SOS/umu assay relative to control; assay type: toxicity, organism-based; settings: salmonella enterica subsp. enterica serovar typhimurium, read-out: Survival
[26] = Genotoxicity in Salmonella typhimurium TA1535 harboring pSK1002 assessed as umu gene induction at 0.002 mg/ml in presence of Sprague-Dawley rat liver S9 fraction after by SOS/umu assay relative to control; assay type: toxicity, organism-based; settings: salmonella enterica subsp. enterica serovar typhimurium, read-out: FC
[27] = Genotoxicity in Salmonella typhimurium TA1535 harboring pSK1002 assessed as survival at 0.001 mg/ml in absence of Sprague-Dawley rat liver S9 fraction after by SOS/umu assay relative to control; assay type: toxicity, organism-based; settings: salmonella enterica subsp. enterica serovar typhimurium, read-out: Survival
[28] = Genotoxicity in Salmonella typhimurium TA1535 harboring pSK1002 assessed as umu gene induction at 0.001 mg/ml in absence of Sprague-Dawley rat liver S9 fraction after by SOS/umu assay relative to control; assay type: toxicity, organism-based; settings: salmonella enterica subsp. enterica serovar typhimurium, read-out: FC
[29] = Genotoxicity in Salmonella typhimurium TA1535 harboring pSK1002 assessed as survival at 0.001 mg/ml in presence of Sprague-Dawley rat liver S9 fraction after by SOS/umu assay relative to control; assay type: toxicity, organism-based; settings: salmonella enterica subsp. enterica serovar typhimurium, read-out: Survival
[30] = Genotoxicity in Salmonella typhimurium TA1535 harboring pSK1002 assessed as umu gene induction at 0.001 mg/ml in presence of Sprague-Dawley rat liver S9 fraction after by SOS/umu assay relative to control; assay type: toxicity, organism-based; settings: salmonella enterica subsp. enterica serovar typhimurium, read-out: FC
[31] = Plasmodium falciparum, FCR-3/Gambia, 3 h

Oc1ccc(C(O)CCN2CC=C(c3ccc(F)cc3)CC2)cc1 (stereo not given)
IC50 (Plasmodium falciparum [1]; [31]): 2880 nM
IC50 (Plasmodium falciparum [2]; Plasmodium falciparum, 3D7): 22200 nM
viability at 0.125 mg/ml [3]: 112%
fold induction at 0.125 mg/ml [4]: 0.5
viability at 0.125 mg/ml [5]: 103%
fold induction at 0.063 mg/ml [6]: 0.5
viability at 0.063 mg/ml [7]: 118%
fold induction at 0.063 mg/ml [8]: 0.4
viability at 0.031 mg/ml [9]: 110%
fold induction at 0.031 mg/ml [10]: 1.8
viability at 0.016 mg/ml [11]: 94.8%
fold induction at 0.016 mg/ml [12]: 1.2
viability at 0.016 mg/ml [13]: 120%
fold induction at 0.016 mg/ml [14]: 1.2
viability at 0.008 mg/ml [15]: 98.3%
fold induction at 0.008 mg/ml [16]: 1.1
viability at 0.008 mg/ml [17]: 108%
fold induction at 0.008 mg/ml [18]: 0.6
viability at 0.004 mg/ml [19]: 97.1%
fold induction at 0.004 mg/ml [20]: 1
viability at 0.004 mg/ml [21]: 112%
fold induction at 0.004 mg/ml [22]: 0.5
viability at 0.002 mg/ml [23]: 98.6%
fold induction at 0.002 mg/ml [24]: 1
viability at 0.002 mg/ml [25]: 112%
fold induction at 0.002 mg/ml [26]: 1.4
viability at 0.001 mg/ml [27]: 87.9%
fold induction at 0.001 mg/ml [28]: 1.2
viability at 0.001 mg/ml [29]: 102%
fold induction at 0.001 mg/ml [30]: 0.5

COc1ccccc1N1CCN(CCC(O)c2ccc(F)cc2)CC1 (stereo in doubt; 66)
IC50 (Plasmodium falciparum [1]): 190 nM
IC50 (Plasmodium falciparum [2]): 7310 nM
viability at 0.125 mg/ml [3]: 107%
fold induction at 0.125 mg/ml [4]: 0.9
viability at 0.125 mg/ml [5]: 89.8%
fold induction at 0.063 mg/ml [6]: 0.9
viability at 0.063 mg/ml [7]: 100%
fold induction at 0.063 mg/ml [8]: 0.9
viability at 0.031 mg/ml [9]: 99.2%
fold induction at 0.031 mg/ml [10]: 0.9
viability at 0.016 mg/ml [11]: 108%
fold induction at 0.016 mg/ml [12]: 1
viability at 0.016 mg/ml [13]: 82.8%
fold induction at 0.016 mg/ml [14]: 1.1
viability at 0.008 mg/ml [15]: 114%
fold induction at 0.008 mg/ml [16]: 1
viability at 0.008 mg/ml [17]: 88.2%
fold induction at 0.008 mg/ml [18]: 1
viability at 0.004 mg/ml [19]: 108%
fold induction at 0.004 mg/ml [20]: 1.1
viability at 0.004 mg/ml [21]: 93.1%
fold induction at 0.004 mg/ml [22]: 1
viability at 0.002 mg/ml [23]: 114%
fold induction at 0.002 mg/ml [24]: 1
viability at 0.002 mg/ml [25]: 80.7%
fold induction at 0.002 mg/ml [26]: 1.2
viability at 0.001 mg/ml [27]: 110%
fold induction at 0.001 mg/ml [28]: 1.1
viability at 0.001 mg/ml [29]: 91.6%
fold induction at 0.001 mg/ml [30]: 1.3

COc1ccccc1C1=CCN(CCC(O)c2ccc(F)c3ccccc23)CC1 (stereo not given)
IC50 (Plasmodium falciparum [1]; [31]): 1300 nM
IC50 (Plasmodium falciparum [2]; Plasmodium falciparum, 3D7): 100 nM
viability at 0.125 mg/ml [3]: 114%
fold induction at 0.125 mg/ml [4]: 0.4
viability at 0.125 mg/ml [5]: 79.1%
fold induction at 0.063 mg/ml [6]: 0.5
viability at 0.063 mg/ml [7]: 76%
fold induction at 0.063 mg/ml [8]: 0.6
viability at 0.031 mg/ml [9]: 124%
fold induction at 0.031 mg/ml [10]: 0.5
viability at 0.016 mg/ml [11]: 50.6%
fold induction at 0.016 mg/ml [12]: 1.2
viability at 0.016 mg/ml [13]: 84%
fold induction at 0.016 mg/ml [14]: 0.8
viability at 0.008 mg/ml [15]: 76.4%
fold induction at 0.008 mg/ml [16]: 0.8
viability at 0.008 mg/ml [17]: 96.9%
fold induction at 0.008 mg/ml [18]: 0.7
viability at 0.004 mg/ml [19]: 76.7%
fold induction at 0.004 mg/ml [20]: 0.9
viability at 0.004 mg/ml [21]: 91.1%
fold induction at 0.004 mg/ml [22]: 0.8
viability at 0.002 mg/ml [23]: 86.6%
fold induction at 0.002 mg/ml [24]: 0.9
viability at 0.002 mg/ml [25]: 101%
fold induction at 0.002 mg/ml [26]: 0.9
viability at 0.001 mg/ml [27]: 81.7%
fold induction at 0.001 mg/ml [28]: 0.9
viability at 0.001 mg/ml [29]: 106%
fold induction at 0.001 mg/ml [30]: 0.8
